Screening data deposited in PubChem by several laboratories.
In the library only some 2.3% were active in any assay of this set; here they are far more common.
HIF activator: HIF pathway transcriptional activation; U2OS HRE-luciferase reporter, luminescence; normalized: DMSO 0%, desferrioxamine 100%; activation, % at 7.5 µM (by protocol); hit rate 0.32% among 300,000;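 active = mean activation of at least 10% of the iron chelator positive control signal, with at least half of replicates also reaching 10%; inconclusive = mean and replicate majority disagree about reaching 10%; inactive = mean and most replicates under 10%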
T cruzi repl: T. cruzi replication inhibition | T. cruzi beta-gal in NIH3T3, luminescence, 90 h | inhibition, % (no concentration beside the values) | hit rate 1.4% among 300,000;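 active = mean inhibition across valid replicates above about 55%, limit read from the data; inconclusive = mean below that limit but half or more replicates reach it; inactive = mean below it, under half of replicates reach it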;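 note: signal also drops with host cell toxicity which is not excluded here; 0% = plate median of DMSO wells and 100% = zero luminescence signal; higher percent means less beta-gal luminescence so fewer parasites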
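System – NIH/3T3 host cells with β-galactosidase reporter T. cruzi · Doses – single 50 nL compound addition per well in DMSO · Reagent – 5000 T. cruzi trypomastigotes/well · Medium – Low-serum DMEM with 2% FBS · Timing – ≥90 h infection period, 3 h prior cell attachment · Evaluation – parasite load inhibition, % · Technique – GalScreen luminescence, 60 min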
KLF5 inh: kruppel-like factor 5 inhibition. DLD-1 KLF5 promoter-luciferase reporter, luminescence. hit rate 0.23% among 290,000. inhibition, % at 5 µM;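 active = inhibition above a per-plate limit of that plate's mean compound inhibition plus 3 SD, cut at about 60% in these data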;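 note: 0% = DMSO wells and 100% = LY294002 at 200 µM; higher means less KLF5 promoter-driven luciferase light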
Bfl-1 A1 inh: inhibitors of the anti-apoptotic protein A1, read as caspase activation; MEF A1-2A-BIM cells, Caspase-Glo 3/7 luminescence, 3 h; percent of clofoctol response, vehicle zero; caspase activation, % (test concentration not listed); hit rate 0.066% among 330,000;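 active = over half of replicate activation scores above 10%, or exactly half above 10 with the replicate mean above 10; inconclusive = replicate mean below 10 yet half the replicates above 10; inactive = over half of replicates below 10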
Beta apoptosis: beta cell apoptosis inhibition. protection from apoptosis, % (test concentration not listed). AID 435005. INS-1E cytokine-induced death, ATP luminescence, 48 h; percent of positive-control rescue, neutral wells zero. hit rate 0.8% among 300,000;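 active = Every replicate reaches about 75%, or at least half do and their mean reaches it too, limit read from the data; inconclusive = At least half of replicates reach the limit but their mean does not; inactive = Under half of replicates reach the limit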;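 note: 0% = cytokine-treated negative control wells and 100% = positive control rescue; higher means more ATP so stronger rescue from cytokine killing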
* = called active by the depositor; ? = inconclusive; / = not tested or not shown.

SMILES | HIF activator | T cruzi repl | KLF5 inh | Bfl-1 A1 inh | Beta apoptosis
CCOC(=O)C1CCN(C(=O)COc2ccc3c(c2)OCO3)CC1 | -0.6 | -21.5 | -7.6 | -0.2 | -3.8
CC(=O)[C@@]1(O)C(C)CC2C3C=C(C)C4=Cc5c(cnn5-c5ccccc5)C[C@]4(C)C3C(O)C[C@@]21C (some centres undefined) | -1.0 | 64.3* | -33.2 | 0.4 | -2.2
CCOC(=O)C1(CCOc2ccccc2)CCN(Cc2cccn2-c2cccnc2)CC1 | -0.8 | 60.1* | 4.1 | -1.2 | 7.2
O=C(c1cccc(C(F)(F)F)c1)C1CCCN(Cc2ccc(OCCO)cc2)C1 (centres undefined) | -0.2 | 62.7* | -3.6 | 0.2 | 1.0
CCCOC(=O)NC1C(NC(=O)OCCC)N(C)C(=O)N1C (centres undefined) | 153.0* | -14.0 | 6.0 | -0.2 | -8.7
CCN(CC(=O)Nc1ccc2c(c1)OCCO2)Cc1cc(=O)oc2c(C)c(C)ccc12 | -0.2 | 9.4 | -31.2 | -0.9 | 3.0
CCOC(=O)C1CCCN(C(=O)c2cc3ccc(OC)cc3[nH]2)C1 (centres undefined) | 0.7 | -7.8 | -32.1 | 0.6 | 0.9
O=C(OCc1ccccc1F)c1cc2ccccc2cc1O | 1.2 | 7.8 | -14.1 | 0.0 | -1.2
CS(=O)(=O)N(CC(=O)Nc1ccc(CC#N)cc1)c1ccc(C23CC4CC(CC(C4)C2)C3)cc1 | 1.0 | 70.1* | 2.1 | 0.1 | 87.8*
COc1ccc(OC)c(NC(=O)NCCCCc2ccccc2)c1 | -0.4 | 39.9 | -2.6 | 1.7 | 4.5
CCc1ccc(NC(=O)c2cnc(N3CCN(c4ccccn4)CC3)c3ccccc23)cc1 | 1.1 | 60.3* | -13.3 | 1.5 | 44.0
COc1ccc(C(=O)NC2CCCc3c2cnn3-c2cccc(C)c2C)o1 (centres undefined) | -0.4 | -11.8 | 19.6 | 0.1 | 14.5
Cc1ccc([N+](=O)[O-])c(OCCN2CCCCCC2)c1 | 0.1 | -1.3 | -14.9 | 0.0 | 78.8*
O=C(c1ccccc1)c1ccc(NCCCn2ccnc2)c([N+](=O)[O-])c1 | 0.9 | 56.3* | -46.0 | -0.2 | 1.3
COc1c(C)cc(C(=O)C2CCCN(Cc3ccc(Oc4ncccn4)cc3)C2)cc1C (centres undefined) | -0.8 | 33.3 | -41.5 | 0.5 | 5.3
O=C(Nc1ncc(Cc2cccc(Cl)c2Cl)s1)c1ccc([N+](=O)[O-])cc1 | -0.2 | 47.7 | -26.9 | 0.4 | /
C[C@@H](NC(=O)[C@@H]1Cc2ccccc2CN1C(=O)OC(C)(C)C)C(=O)NC1CCCC1 | / | -0.1 | -2.0 | 1.8 | -8.7
C/C(=N\Nc1ncnc2sc(C)c(C)c12)c1ccccn1 | 95.8* | 37.7 | 23.5 | -1.0 | 98.3*
Cc1cc(NC(=O)CSc2nc(C)c(C)c(=O)[nH]2)no1 | 1.4 | -1.1 | / | 1.3 | 1.4
COc1ccc(C(=O)Cn2nc(CNc3ccc(Br)cc3)[n+]3c2CCCCC3)cc1 | 0.9 | 59.1* | 23.3 | -0.5 | 10.7
COc1ccc(C(=O)/C=C/C(=O)N(CC(=O)NC2CCCCC2)Cc2ccccc2OC)c(O)c1 | -7.5 | 89.1* | -21.1 | / | /
CCc1ccc2c(c1)C1(C(=O)N2)N2CCCC2C(C(=O)c2ccc3ccccc3c2)C12C(=O)Nc1ccccc12 (centres undefined) | 1.5 | 26.0 | 0.8 | 0.2 | 121.1*
Clc1c(CSc2nc3ccccc3o2)nc2sccn12 | 10.0* | 33.6 | -156.4 | -5.4 | -8.1
Cc1ccc(-c2nn(-c3cc(N4CCNCC4)ccc3[N+](=O)[O-])c(=O)c3ccccc23)cc1 | -0.5 | 73.3* | -32.6 | -0.3 | 6.1
Cc1noc(/C=C/c2ccco2)c1S(=O)(=O)N1CCC(C(=O)N2c3ccccc3CC2C)CC1 (centres undefined) | -0.7 | 58.3* | -13.2 | -0.1 | -0.6
SMILES | HIF activator | T cruzi repl | KLF5 inh | Bfl-1 A1 inh | Beta apoptosis
COc1ccc2c(c1)c(C(C)=O)c(C)n2C | 0.3 | 11.2 | -23.5 | 0.1 | -7.2
O=C(OCn1ncc(Br)c(Br)c1=O)c1ccc(F)cc1 | -4.5 | 50.7 | 26.0 | 1.0 | 99.5*
S=C(NCc1ccccc1)N1CCn2cccc2C1c1cccnc1 (centres undefined) | -1.1 | 58.8* | -42.5 | / | /
Cc1cc(C)c2c3c(sc2n1)C(c1cccc(F)c1)C(C#N)=C(N)O3 (centres undefined) | 0.4 | 71.9* | -31.5 | -0.2 | 23.7
O=C(COC(=O)C12CC3CC(CC(Br)(C3)C1)C2)Nc1cccc(S(=O)(=O)N2CCOCC2)c1 | / | / | / | -0.7 | -1.5
CCc1ccc(S(=O)(=O)/N=C2\C=C(Nc3ccc(C(=O)O)cc3)C(=O)c3ccccc32)cc1 | 0.7 | -7.9 | -15.0 | -0.4 | 103.0*
FC(F)(F)c1cccc(-c2cc(C3CCNCC3)[nH]n2)c1 | -0.9 | 55.8* | -22.1 | 0.7 | /
CSc1ccc(S(=O)(=O)NCC(=O)OCC(=O)N2CCCC2=O)cc1[N+](=O)[O-] | -0.6 | 1.1 | / | 0.3 | -6.3
Brc1ccc(CN2CCN(Cc3c[nH]c4ccccc34)CC2)cc1 | 0.1 | 42.4 | -25.0 | 3.1 | 88.1*
CCN(CCNC(=O)C1CCCN(Cc2nc(-c3ccc(OC)cc3)oc2C)C1)c1ccccc1 (centres undefined) | -0.6 | 62.4* | -24.3 | 0.3 | -0.4
CCc1ccccc1S(=O)(=O)c1c(C)cc(C)nc1Cl | 0.9 | 12.2 | -5.9 | 1.5 | -4.9
CCCCNC(=O)c1ccccc1SCc1c(C)noc1C | -0.1 | 17.3 | -30.1 | 0.7 | -12.5
O=C(Nc1ccc(Oc2ccc(Br)cc2)cc1)C1=CC=CN2CCS(=O)(=O)N=C12 | / | / | / | -0.4 | -6.8
CSc1ccc(CN2CCC(n3nccc3NC(=O)CCCc3ccccc3)CC2)cc1 | 0.5 | -17.7 | -43.8 | -0.9 | -7.9
CCOC(=O)c1cnc(-n2nc(C)cc2C)nc1Nc1ccc(O)cc1 | -0.3 | 4.1 | -41.9 | -1.2 | 118.6*
CON(C)S(=O)(=O)c1cccc(C(=O)Oc2ccc(N(C)S(=O)(=O)c3ccccc3)cc2)c1 | -0.2 | -1.0 | -22.5 | -0.4 | -2.3
Cc1ccc2nc(-c3ccccc3NC(=O)CCC(=O)O)c(=O)[nH]c2c1 | 24.1* | -17.5 | -9.0 | 0.3 | /
CN1CCN(c2ccc(S(=O)(=O)N3CCCCC3)cc2NC(=O)CCc2ccccc2)CC1 | / | / | / | 1.2 | 1.7
COc1ccc(NC(=O)CSc2nc3c(c(=O)[nH]2)CCC3)cc1OC | 11.7* | -11.5 | -10.8 | 0.9 | -2.9
O=C(CN1C(=O)NC2(CCc3ccccc32)C1=O)Nc1ccccc1Cl (centres undefined) | / | / | / | -0.3 | 2.1
CCOC(=O)N1CCN(c2cc(N3CCOCC3)c(F)cc2[N+](=O)[O-])CC1 | 0.3 | 5.4 | -37.9 | 0.0 | 2.8
CCOc1ccccc1NC(C)C(=O)NC(=O)NC1CCCCC1 (centres undefined) | / | / | / | 0.4 | 2.2
Cc1cc(=O)oc2c3c(cc(OCC(=O)N[C@@H](CC(C)C)C(=O)O)c12)OC(C)(C)CC3 | -0.4 | -7.4 | -18.3 | ? | 3.7
COc1ccc(-c2cc(C(=O)N3CCN(c4ncccn4)CC3)c3ccccc3n2)cc1OC | / | / | / | -0.1 | 1.6
CCCCCCCCCCOC(=O)C[N+](C)(C)C/C=C(/C)Cl | -0.1 | -0.5 | -30.3 | 0.0 | 113.4*
C=CCSc1nnc(NC(=O)CCN2C(=O)C3CC=CCC3C2=O)s1 (centres undefined) | / | / | / | 0.6 | -5.9
